In publication PMC2151523 (The Journal of General Physiology, 2006):
Several values for one entry are separate records, joined by “and”; a condition that tells them apart may be missing. Equal entries are not always repeated. Where two headings read alike, the source gives them in different places.

Columns and labels:
[1] = tested on: 391C cysteine-less CNGA1 channels; type: biochemical, bovine; settings: for modification rate open state versus closed state: average rates (Fig. 11 D)
Outline: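 391C channels were expressed in Xenopus oocytes and recorded 3–5 d after cRNA injection. Solutions contained 120 mM NaCl, 1 mM EGTA, 1 mM EDTA, 10 mM HEPES, pH 7.4. MTS reagent was applied for 2 s at 0 mV, with 2 mM cGMP (open state) or without it (closed state). Current was then monitored by a 50-ms step to +80 mV in 2 mM cGMP. Each value is the mean of at least three experiments.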

[2] = molecular target: T1, bovine rod CNGA1 channels (Bos taurus, UniProt Q00194); type: biochemical; settings: for δ (Woodhull fit, best-fit): four blockers in the same patch (Fig. 4 C)
T1 sequence (Q00194 1-690): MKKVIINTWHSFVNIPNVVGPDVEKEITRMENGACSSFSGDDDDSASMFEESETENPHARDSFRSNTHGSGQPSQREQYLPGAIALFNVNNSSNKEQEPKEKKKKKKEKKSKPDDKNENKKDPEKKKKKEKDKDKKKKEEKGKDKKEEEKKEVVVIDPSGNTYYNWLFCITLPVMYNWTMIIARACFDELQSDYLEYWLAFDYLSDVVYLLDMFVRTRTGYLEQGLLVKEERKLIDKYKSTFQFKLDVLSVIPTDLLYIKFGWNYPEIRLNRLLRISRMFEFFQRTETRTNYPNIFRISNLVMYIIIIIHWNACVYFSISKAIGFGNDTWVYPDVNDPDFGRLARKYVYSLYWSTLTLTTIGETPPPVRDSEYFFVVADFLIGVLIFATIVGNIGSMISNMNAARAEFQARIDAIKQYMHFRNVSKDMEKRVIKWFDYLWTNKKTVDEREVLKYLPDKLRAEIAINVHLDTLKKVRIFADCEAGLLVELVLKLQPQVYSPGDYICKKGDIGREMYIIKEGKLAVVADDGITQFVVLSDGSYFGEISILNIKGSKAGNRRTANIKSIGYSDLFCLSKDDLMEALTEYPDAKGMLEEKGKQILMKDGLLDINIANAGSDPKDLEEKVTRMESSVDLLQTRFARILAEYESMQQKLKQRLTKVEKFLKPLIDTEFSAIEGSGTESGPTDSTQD
Outline: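 Inside-out patches from HEK293 cells expressing bovine rod CNGA1. Bath and pipette solution: 160 mM NaCl, 1 mM EGTA, 1 mM EDTA, 10 mM HEPES, pH 7.4. Currents were elicited with 1 mM cGMP by steps from −80 to +80 mV in 20 mV increments from a 0 mV holding potential. Records without cGMP were subtracted, and blocker was added to the bath. Block was read 10–40 s after exchange, at the end of the +80 mV pulse. KD and n came from a Hill fit. δ came from Woodhull fits of per-voltage KD and was averaged over 10 patches. Comparisons were made in the same patch and bracketed by controls.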

391C CNGA1 channels = test: Cd2+ inhibition in the closed state and its slowing by blocker; type: biochemical, bovine
CNGA1 channels [3] = settings: cited from earlier work
CNGA1 channels [4] = settings: ref Flynn and Zagotta, 2001; cited from earlier work
CNGA1 channel = molecular target: T2, CNGA1 channel (Bos taurus, UniProt Q00194); test: Single channel recordings of blockade, inside-out patches; type: biochemical, bovine; settings: +70 mV, 2 mM cGMP
T2 sequence (Q00194 1-690): T1 sequence (Q00194 1-690)
Outline: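 Single-channel recordings were made in inside-out patches with 7–10 MΩ pipettes at +70 mV with saturating 2 mM cGMP. Signals were sampled at 20 kHz, Bessel-filtered at 5 kHz, then digitally filtered at 2 kHz. Amplitude histograms (40 s of record) were fitted with two Gaussians. Open dwell-time distributions were fitted with two exponentials. τ2 was normalised to its blocker-free value, and its dose response was fitted with a Hill equation.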

Kv channels = settings: cysteine at valine of PVP region; ref Liu et al., 1997; cited from earlier work
[5] = 500 μM reagent, estimated from τ
[6] = read-out: average KD0, 0 mV, average of several patches

## CC[N+](CC)(CC)CCCSS(C)(=O)=O [MTS-PtrEA]
[1]; 500 μM reagent, 2 mM cGMP
  time constant τ of modification, open state: 5.7 ± 0.3 s
[1]; 500 μM reagent, absence of cGMP
  time constant τ of modification, closed state: 27 ± 1 s
[1]; [5]
  modification rate, closed state: 74 M⁻¹ s⁻¹
  modification rate, open state: 351 M⁻¹ s⁻¹
[1]
  modification rate open state versus closed state: three to seven

## CCCCCCCCCC[N+](C)(C)C [C10-TMA, decyl-trimethyl ammonium]
[2]; 50 μM, +80 mV, 1 mM cGMP
  difference in apparent affinity as compared with C10-TEA: 1.8 fold

## CCCCCC[N+](CC)(CC)CC [C6-TEA, hexyltriethylammonium]
[2]; average of several patches
  average δ: −0.48 ± 0.02
[2]; 1 mM cGMP
  δ (Woodhull fit, best-fit): −0.53 ± 0.02
[2]; [6]
  Kd: 5 mM

## [Cl][Cd][Cl] [Cd^2+, CdCl2]
391C CNGA1 channels; 6 μM Cd2+, no cGMP, no blocker
  time constant τ of current inhibition by Cd2+, closed state: 2.64 ± 0.08 s
391C CNGA1 channels; 50 μM Cd2+, unpublished data
  effect on cysteine-less wild-type channels: no effect
391C CNGA1 channels; unpublished data
  recovery of current inhibition: 20–40%
  time course τ of recovery of current inhibition: ~100 s

## Cc1cc(N)c2ccccc2[n+]1CCCCCCCCCC[n+]1c(C)cc(N)c2ccccc21 [dequalinium]
CNGA1 channels [3]; ref Rosenbaum et al., 2004
  apparent affinity for closed channels compared with open channels: three- to fivefold

## CC[N+](CC)(CC)CC [TEA, tetraethylammonium]
[2]; 5 mM blocker, +80 mV, 1 mM cGMP
  reduction in current: ~35%
[2]; average of several patches
  average δ: −0.31 ± 0.04
[2]; [6]
  Kd: 35 mM

## CCCCCCCC[N+](CC)(CC)CC [C8-TEA]
[2]; 1 mM cGMP
  δ (Woodhull fit, best-fit): −0.44 ± 0.02
[2]; [6]
  Kd: 0.9 ± 0.2 mM

## CCCC[N+](CC)(CC)CC [C4-TEA]
[2]; average of several patches
  average δ: −0.40 ± 0.03
[2]; 1 mM cGMP
  δ (Woodhull fit, best-fit): −0.45 ± 0.02
[2]; [6]
  Kd: 11 mM

## CS(=O)(=O)SCCN [MTSEA, amino ethyl-MTS]
CNGA1 channels [4]
  modification rates in both closed and open state: 10^3–10^4 M^−1s^−1

## CC[N+](CC)(CC)CCSS(C)(=O)=O [MTSTEA]
[1]
  modification rate open state versus closed state: three to seven

## CCCCNc1ccc(C(=O)OCCN(C)C)cc1 [Tetracaine, tetracaine]
CNGA1 channels [3]; ref Fodor et al., 1997b, Ghatpande et al., 2003
  apparent affinity in the closed state compared with the open state: ~10^3 times higher

## CCC[N+](CC)(CC)CC [C3-TEA]
[2]; average of several patches
  average δ: −0.40 ± 0.08
[2]; [6]
  Kd: 31 mM

## CCCCCCCCCC[N+](CC)(CC)CC [C10-TEA, decyltriethyl ammonium]
[2]; 5 μM blocker, +80 mV
  extent of blockade at subsaturating versus saturating cGMP: Blockade was larger at subsaturating levels of cGMP
[2]; 15 μM blocker, +80 mV, 16 mM agonist
  blockade levels under saturating cGMP, cIMP or cAMP: Blockade levels were larger for cIMP and cAMP
[2]; +80 mV, 1 mM cGMP, one patch (Fig. 2 A)
  Hill coefficient n: 1.19 ± 0.04
[2]; 1 mM cGMP
  δ (Woodhull fit, best-fit): −0.44 ± 0.01
[2]; [6]
  Kd: 0.05 ± 0.01 mM
[2]; read-out: average KDc, four different patches
  Kd: 0.0023 ± 0.0006 mM
CNGA1 channel; 5 μM blocker
  amplitude for the open state: 2.317 ± 0.002 pA
CNGA1 channel; 5 μM blocker, 5% without blocker
  area of the nonconductive level in current histogram: 26%
CNGA1 channel; 5 μM blocker, 95% without blocker
  area of the open state in amplitude histogram: 74%
CNGA1 channel; 25 μM blocker
  open dwell-time fraction A1: 0.19
  open dwell-time fraction A2: 0.81
CNGA1 channel; 25 μM blocker, 0.7 ms in control
  open dwell-time fast component τ1: ~0.7 ms and 0.6 ms
CNGA1 channel; 25 μM blocker, 12.2 ms in control
  apparent mean open time of the main (slow) component, τ2: 3.74 ms and 3.7 ms

## C[N+](C)(C)CCSS(C)(=O)=O [MTSET, trimethylammonium ethyl-MTS]
Kv channels
  modification rate in the closed state: 1 M⁻¹ s⁻¹
  state-dependent accessibility (modification rate): ~10^6 M^−1s^−1
